From ChEMBL document CHEMBL1134272, “Enantiomeric synthesis of D- and L-cyclopentenyl nucleosides and their antiviral activity against HIV and West Nile virus” (J Med Chem, 2001) come the findings set out here.

The structures appear in SMILES notation. Bounds are passed on as bounds.

One assay relates to CCRF-CEM. Description: In vitro cytotoxicity in CEM cells. Type of assay: functional, cell-based. As to conditions: Homo sapiens.
The nature of assay [1]: In vitro cytotoxicity in PBM cells. In kind it is functional, cell-based. Conditions: Homo sapiens, PBMC.
Assay [2] concerns Human immunodeficiency virus 1. Briefly: In vitro antiviral activity against HIV-1 in human PBM cells. In kind it is functional, organism-based. Conditions: Human immunodeficiency virus 1, PBMC.
Another assay relates to West Nile virus. Briefly: In vitro antiviral activity against West Nile Virus. In kind it is functional, organism-based. The method in brief: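 Lightly confluent Vero cells in 96-well plates received serial compound dilutions and then 5 CCID50 of the WNV New York isolate, with test samples in triplicate. Cells were scored visually for cytopathic effect 6 days after virus exposure. Neutral red uptake (2-3 h, 37 °C; absorbance 540 and 405 nm) was used to verify the scoring. EC50 was obtained by regression on mean ratings or on percent-of-control absorbance.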

The test system of the next assay is Vero. Briefly: In vitro cytotoxicity in vero cells. In kind it is functional, cell-based. As to conditions: Chlorocebus sabaeus. An outline of the steps: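 Uninfected Vero cells were treated with serial compound dilutions, with toxicity controls in duplicate at each concentration, and were scored visually 6 days later. Scoring was confirmed by neutral red uptake (2-3 h, 37 °C; absorbance 540 and 405 nm) expressed as percent of control. IC50 was obtained by regression analysis.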

The subject of assay [3] is Human immunodeficiency virus 1. Description: The compound was evaluated for the antiviral activity against HIV-1 in human PBM cells. Type of assay: functional, organism-based.

The term IC50 denotes the midpoint of a concentration-inhibition curve. Broadly, the EC50 is the concentration that produces a half-maximal response. Low readings indicate greater potency, high ones weaker potency. On to `O=c1ccn([C@@H]2C=C(CO)[C@@H](O)[C@H]2O)c(=O)[nH]1`, for which the half-inhibitory concentration (IC50) (with CCRF-CEM; in assay [1]; in the assay on Vero) was greater than 100 µM in each case. In addition, the EC50 in assay [2] is greater than 100 µM; in the assay with West Nile virus, greater than 200 µM.

`Nc1ccn([C@H]2C=C(CO)[C@H](O)[C@@H]2O)c(=O)n1`: the half-maximal inhibitory concentration (IC50) (with CCRF-CEM; in assay [1]; in the assay with Vero) was greater than 100 µM in each case. The EC50 is 58.9 µM in assay [2] and greater than 200 µM with West Nile virus.

For `Nc1nc(O)c2ncn([C@@H]3C=C(CO)[C@@H](O)[C@H]3O)c2n1`, the half-maximal inhibitory concentration (IC50) (with CCRF-CEM; in assay [1]; in the assay with Vero) was greater than 100 µM in each case. The EC50 in assay [2] was greater than 100 µM; with West Nile virus it was greater than 200 µM.

Turning to `OCC1=C[C@H](n2cnc3c(O)ncnc32)[C@@H](O)[C@H]1O`, the concentration for half-maximal inhibition (IC50) (in the assay with CCRF-CEM; in assay [1]; in the assay with Vero) was greater than 100 µM each time. Moreover, the results for the EC50 (in assay [2]; in the assay with West Nile virus) were greater than 100 µM and greater than 200 µM, respectively.

As for `Nc1nc(=O)n([C@@H]2C=C(CO)[C@@H](O)[C@H]2O)cc1F`, the IC50 in the assay with CCRF-CEM is 51.8 µM; in assay [3] (Human immunodeficiency virus 1, PBMC), 5.34 µM; in assay [3] (pbm), 5.34 µM; in assay [1], 73.7 µM; in the assay on Vero it was 27.4 µM. Moreover, the 50% effective concentration (EC50) in assay [2] amounted to 5.34 µM; in the assay with West Nile virus it was 15 µM.

For `O=c1[nH]c(=O)n([C@@H]2C=C(CO)[C@@H](O)[C@H]2O)cc1F`, the IC50 (in the assay on CCRF-CEM; in assay [1]; in the assay with Vero) was greater than 100 µM in each case. For the same compound, the values for the EC50 (in assay [2]; in the assay with West Nile virus) were 93.1 µM and greater than 200 µM, respectively.

For `Nc1ncnc2c1ncn2[C@H]1C=C(CO)[C@H](O)[C@@H]1O`, the IC50 (with CCRF-CEM; in assay [1]; in the assay with Vero) was greater than 100 µM each time. Besides, the EC50 in assay [2] was greater than 100 µM; with West Nile virus, greater than 200 µM.

In the case of `Cc1cn([C@@H]2C=C(CO)[C@@H](O)[C@H]2O)c(=O)[nH]c1=O`, the IC50 (in the assay with CCRF-CEM; in assay [1]; with Vero) was greater than 100 µM each time. Also, the EC50 was greater than 100 µM in assay [2] and greater than 200 µM in the assay with West Nile virus.

Consider `Nc1nc(O)c2ncn([C@H]3C=C(CO)[C@H](O)[C@@H]3O)c2n1`, for which the IC50 (in the assay on CCRF-CEM; in assay [1]; with Vero) was greater than 100 µM throughout. The EC50 in assay [2] is greater than 100 µM; with West Nile virus, greater than 200 µM.

Regarding `Cc1cn([C@H]2C=C(CO)[C@H](O)[C@@H]2O)c(=O)[nH]c1=O`, the 50% inhibitory concentration (IC50) (in the assay on CCRF-CEM; in assay [1]; in the assay with Vero) was greater than 100 µM in each case. Moreover, the concentration giving a half-maximal response (EC50) is greater than 100 µM in assay [2] and greater than 200 µM with West Nile virus.

Regarding `O=c1[nH]c(=O)n([C@H]2C=C(CO)[C@H](O)[C@@H]2O)cc1F`, the IC50 (in the assay with CCRF-CEM; in assay [1]; in the assay with Vero) was greater than 100 µM throughout. For the same compound, the values for the concentration for a half-maximal effect (EC50) (in assay [2]; with West Nile virus) were greater than 100 µM and greater than 200 µM, respectively.

As for `Nc1nc(=O)n([C@H]2C=C(CO)[C@H](O)[C@@H]2O)cc1F`, the IC50 (in the assay with CCRF-CEM; in assay [1]; in the assay on Vero) was greater than 100 µM throughout. The EC50 in assay [2] was greater than 100 µM; in the assay on West Nile virus, greater than 200 µM.

As for `O=c1ccn([C@H]2C=C(CO)[C@H](O)[C@@H]2O)c(=O)[nH]1`, the concentration for half-maximal inhibition (IC50) (with CCRF-CEM; in assay [1]; in the assay with Vero) was greater than 100 µM throughout. Moreover, the EC50 is greater than 100 µM in assay [2] and greater than 200 µM with West Nile virus.

Consider `OCC1=C[C@@H](n2cnc3c(O)ncnc32)[C@H](O)[C@@H]1O`, for which the IC50 (in the assay on CCRF-CEM; in assay [1]; in the assay with Vero) was greater than 100 µM throughout. The concentration for a half-maximal effect (EC50) was greater than 100 µM in assay [2] and greater than 200 µM in the assay with West Nile virus.

On to `Nc1ccn([C@@H]2C=C(CO)[C@@H](O)[C@H]2O)c(=O)n1`, for which the values for the IC50 (with CCRF-CEM; in assay [1]; with Vero) were 0.08 µM, 6.5 µM and 1.95 µM, respectively. Moreover, the half-maximal effective concentration (EC50) in assay [2] was 0.06 µM; with West Nile virus, 0.2 µM.

For `O=c1cnn([C@@H]2O[C@H](CO)[C@@H](O)[C@H]2O)c(=O)[nH]1` [6-AZAURIDINE], a half-maximal response in the assay with West Nile virus (EC50) required 1.2 µM. Besides, in the assay on Vero, the IC50 is greater than 100 µM.

With `Nc1ncnc2c1ncn2[C@@H]1C=C(CO)[C@@H](O)[C@H]1O` [NEOPLANOCIN A], the IC50 came out at 1.2 µM in the assay on CCRF-CEM, 44.6 µM in assay [1] and 3.5 µM in the assay on Vero. Further, the concentration for a half-maximal effect (EC50) in assay [2] was 0.1 µM; with West Nile virus, greater than 51 µM.

Compound `Cc1cn([C@H]2C[C@H](N=[N+]=[N-])[C@@H](CO)O2)c(=O)[nH]c1=O` [ZIDOVUDINE] gave an IC50 in assay [1] greater than 100 µM. The response in assay [2] was half-maximal at 0.004 µM (EC50).
